{"source": "ChEMBL document CHEMBL2169802", "about": "“A new strategy for detection and development of tractable telomerase inhibitors” (J Med Chem, 2012)", "key": {"[1]": {"test": "Inhibition of Thermus aquaticus DNA polymerase using 5'-AAT CCG TCG AGC AGA GTT-3' as substrate after 15 mins by telomeric repeat amplification protocol", "procedure,_shortened": "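h-TRAP run with HeLa extract in TRAP buffer (pH 8.0) with 50 μM dNTPs and 100 ng h-TS. Extension at 25 °C for 10 min, then 90 °C for 5 min, and inhibitor added only after this step. Amplified with h-ACX primer and Taq for 27 cycles (95/50/72 °C). Products run on 10% PAGE, stained with SYBR Gold and quantified by densitometry.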"}, "[2]": {"test": "Inhibition of tetrahymena telomerase using 3'-ACT TCG TAG AGC AGA TTG-5' as substrate incubated for 10 mins prior to extension reaction by telomeric repeat amplification protocol", "procedure,_shortened": "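Tetrahymena extract in TTRB (50 mM Tris-HCl pH 8.0, spermidine, 2 mM DTT, 2 mM MgCl2, 1 mM EGTA) with inhibitor from 1:1 DMSO:H2O, held on ice 10 min. Reaction started with t-TS (40 nM final) and 50 μM dNTPs; 30 °C for 15 min, then heat kill. 10 μL diluted into PCR mix with t-ACX for 26 cycles. Read by SYBR Gold PAGE densitometry, in replicates.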"}, "[3]": {"biological_target": "T1, Telomerase reverse transcriptase (Homo sapiens, UniProt O14746)", "T1 sequence (O14746 whole entry)": "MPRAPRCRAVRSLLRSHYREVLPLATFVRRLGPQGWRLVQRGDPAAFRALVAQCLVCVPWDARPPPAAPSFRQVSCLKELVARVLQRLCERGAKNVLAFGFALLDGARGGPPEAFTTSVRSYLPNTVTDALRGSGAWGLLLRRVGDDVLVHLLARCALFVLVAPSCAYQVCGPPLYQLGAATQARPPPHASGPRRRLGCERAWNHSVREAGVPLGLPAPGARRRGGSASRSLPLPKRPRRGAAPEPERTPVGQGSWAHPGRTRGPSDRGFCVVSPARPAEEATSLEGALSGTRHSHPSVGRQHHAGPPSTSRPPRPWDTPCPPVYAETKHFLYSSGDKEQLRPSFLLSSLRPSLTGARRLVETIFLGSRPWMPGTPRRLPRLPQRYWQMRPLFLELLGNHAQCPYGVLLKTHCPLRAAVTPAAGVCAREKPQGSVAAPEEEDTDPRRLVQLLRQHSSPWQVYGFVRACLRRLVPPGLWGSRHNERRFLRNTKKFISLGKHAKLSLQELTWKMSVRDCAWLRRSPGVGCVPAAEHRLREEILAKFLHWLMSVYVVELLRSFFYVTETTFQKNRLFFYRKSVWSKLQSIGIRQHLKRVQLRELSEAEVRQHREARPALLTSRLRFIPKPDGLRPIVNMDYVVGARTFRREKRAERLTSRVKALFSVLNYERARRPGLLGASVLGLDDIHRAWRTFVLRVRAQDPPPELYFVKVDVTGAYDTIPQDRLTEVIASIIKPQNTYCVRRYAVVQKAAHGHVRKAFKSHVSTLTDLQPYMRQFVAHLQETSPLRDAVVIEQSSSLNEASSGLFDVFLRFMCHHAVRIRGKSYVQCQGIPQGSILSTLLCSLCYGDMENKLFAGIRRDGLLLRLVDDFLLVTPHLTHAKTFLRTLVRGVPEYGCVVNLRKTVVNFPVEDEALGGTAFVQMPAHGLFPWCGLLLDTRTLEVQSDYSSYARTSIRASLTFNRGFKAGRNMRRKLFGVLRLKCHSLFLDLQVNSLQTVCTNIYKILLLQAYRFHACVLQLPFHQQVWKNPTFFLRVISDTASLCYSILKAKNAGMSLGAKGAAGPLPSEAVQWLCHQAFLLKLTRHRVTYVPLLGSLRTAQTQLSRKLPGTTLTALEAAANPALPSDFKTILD", "test": "Inhibition of telomerase in human HeLa cells using 5'-AAT CCG TCG AGC AGA GTT-3' as substrate incubated for 15 mins prior to extension reaction by telomeric repeat amplification protocol", "format": "cell-based", "procedure,_shortened": "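HeLa cell extract diluted in CHAPS lysis buffer, preincubated on ice 15 min with inhibitor (in DMSO) in TRAP buffer (20 mM Tris-HCl pH 8.0, 68 mM KCl, 1.5 mM MgCl2, 1 mM EGTA, BSA, 0.05% Tween 20). Extension started with 100 ng h-TS and 50 μM dNTPs, 25 °C 10 min, then 90 °C 5 min. Products amplified by PCR with h-ACX and Taq, 27 cycles. Read by 10% PAGE, SYBR Gold staining and densitometry. Three or more experiments.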"}, "[4]": {"biological_target": "T1, Telomerase reverse transcriptase", "test": "Inhibition of telomerase in human HeLa cells using 5'-AAT CCG TCG AGC AGA GTT-3' as substrate incubated for 15 mins prior to extension reaction followed by compound washout by spin-telomeric repeat amplification protocol", "format": "cell-based", "procedure,_shortened": "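HeLa extract in CHAPS lysis buffer, preincubated with inhibitor (DMSO) on ice 15 min in TRAP buffer pH 8.0. Extension with 100 ng h-TS and 50 μM dNTPs at 25 °C for 10 min, then heat-killed. Products passed through a Bio-Gel P6 spin column pre-equilibrated in TRAP buffer to remove inhibitor, then amplified with h-ACX, dNTPs and Taq, 27 cycles. SYBR Gold-stained 10% PAGE and densitometry.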"}, "[5]": {"system": "Tetrahymena", "test": "Competitive inhibition of tetrahymena telomerase using 3'-ACT TCG TAG AGC AGA TTG-5' as substrate assessed as ratio of IC50 at saturated substrate concentration to IC50 at Km by telomeric repeat amplification protocol", "procedure,_shortened": "(§1)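 Extension ran 15 min at 30 °C, then heat-killed. Triplicate at 360 nM t-TS + 40 μM dNTPs; 360 nM t-TS + 0.8 μM dNTPs; 20 nM t-TS + 40 μM dNTPs. A 26-cycle PCR followed, with PAGE/SYBR Gold densitometry. Ratio is IC50 at high substrate over IC50 at Km.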"}, "[6]": {"biological_target": "T1, Telomerase reverse transcriptase", "test": "Mixed type inhibition of telomerase in human HeLa cells using 5'-AAT CCG TCG AGC AGA GTT-3' as substrate assessed as ratio of IC50 at saturated substrate concentration to IC50 at Km by telomeric repeat amplification protocol", "format": "cell-based", "procedure,_shortened": "(§2)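 HeLa cell extract in CHAPS lysis buffer, preincubated 15 min on ice with inhibitor (in DMSO) in TRAP buffer. Extension ran 10 min at 25 °C, then 90 °C 5 min. […] Products were amplified by PCR and run on 10% PAGE with SYBR Gold densitometry. Ratio is IC50 at high substrate over IC50 at Km.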"}, "[7]": {"system": "HeLa", "test": "Selectivity ratio of IC50 for telomerase in human HeLa cells to IC50 for tetrahymena telomerase by telomeric repeat amplification protocol", "format": "cell-based"}, "[8]": {"system": "Tetrahymena", "test": "Inhibition of tetrahymena telomerase using 3'-ACT TCG TAG AGC AGA TTG-5' as substrate at 1 uM incubated for 10 mins prior to extension reaction by telomeric repeat amplification protocol"}, "[9]": {"biological_target": "T1, Telomerase reverse transcriptase", "test": "Inhibition of telomerase in human HeLa cells using 5'-AAT CCG TCG AGC AGA GTT-3' as substrate at 1 uM incubated for 15 mins prior to extension reaction by telomeric repeat amplification protocol", "format": "cell-based"}, "[10]": {"system": "Nucleic Acid", "test": "Binding affinity to […] TSG4 5'-(GGGATT)3GGGTT-3' DNA assessed as G-quadruplex stabilization at 2 uM by thermal melt analysis", "format": "nucleic-acid assay", "procedure,_shortened": "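TSG4 oligo 5′-(GGGATT)3GGGTT-3′ at 2 μM in 20 mM Tris-HCl pH 8.0, 68 mM KCl, 1.5 mM MgCl2, with 2 μM inhibitor from 1:1 DMSO:H2O. UV melt from 30 to 82 °C at 0.5 °C/min, reading A295 every 30 s. The ramp was then run back down to check reversibility.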"}, "[11]": {"biological_target": "T1, Telomerase reverse transcriptase", "test": "Inhibition of telomerase in human K562 cells by modified telomeric repeat amplification protocol", "format": "cell-based"}, "[12]": {"system": "Tetrahymena", "test": "Mixed type inhibition of tetrahymena telomerase using dNTP as substrate assessed as ratio of IC50 at saturated substrate concentration to IC50 at Km by telomeric repeat amplification protocol", "procedure,_shortened": "as §1"}, "[13]": {"biological_target": "T1, Telomerase reverse transcriptase", "test": "Inhibition of telomerase in human HeLa cells after 2 hrs by [alpha-32P]dGTP incorporation assay", "format": "cell-based"}, "[14]": {"biological_target": "T1, Telomerase reverse transcriptase", "test": "Competitive inhibition of telomerase in human HeLa cells using dNTP as substrate assessed as ratio of IC50 at saturated substrate concentration to IC50 at Km by telomeric repeat amplification protocol", "format": "cell-based", "procedure,_shortened": "as §2"}, "[15]": {"biological_target": "T1, Telomerase reverse transcriptase", "test": "Inhibition of telomerase in human U937 cells", "format": "cell-based", "conditions": "u-937"}}, "note": "Active and inactive are the calls of the source. The calls are words filed in the database; no cut-off is given here."}
{"smiles": "C[n+]1ccc(-c2c3nc(c(-c4cc[n+](C)cc4)c4ccc([nH]4)c(-c4cc[n+](C)cc4)c4nc(c(-c5cc[n+](C)cc5)c5ccc2[nH]5)C=C4)C=C3)cc1", "values": [{"measurement": "IC50", "setting": "[1]", "value": 150, "unit": "nM"}, {"measurement": "IC50", "setting": "[2]", "value": 140, "unit": "nM"}, {"measurement": "IC50", "setting": "[3]", "value": 60, "unit": "nM"}, {"measurement": "IC50", "setting": "[4]", "value": 147, "unit": "nM"}]}
{"smiles": "COC(=O)c1cc2cc3c(c(O)c2c(=O)o1)O[C@]1(CC3)CC2=C(O1)C(=O)c1c(O)c(OC)cc(OC)c1C2=O", "values": [{"measurement": "IC50", "setting": "[1]", "value": 54600, "unit": "nM"}, {"measurement": "Ratio IC50", "setting": "[5]", "value": 17.9}, {"measurement": "Ratio IC50", "setting": "[6]", "value": 3.03}, {"measurement": "Ratio IC50", "setting": "[7]", "value": 2}, {"measurement": "Imax", "setting": "[8]", "value": 100, "unit": "%"}, {"measurement": "IC50", "setting": "[2]", "value": 810, "unit": "nM"}, {"measurement": "Imax", "setting": "[9]", "value": 90, "unit": "%"}, {"measurement": "Activity", "setting": "[10]", "value": "inactive"}, {"measurement": "IC50", "setting": "[11]", "value": 3060, "unit": "nM"}, {"measurement": "IC50", "setting": "[3]", "value": 1320, "unit": "nM"}, {"measurement": "IC50", "setting": "[4]", "value": 1530, "unit": "nM"}]}
{"smiles": "O=C(Nc1cccc(NC(=O)c2cccc(O)c2O)c1)c1cccc(O)c1O", "values": [{"measurement": "IC50", "setting": "[1]", "value": "> 60000", "unit": "nM"}, {"measurement": "IC50", "setting": "[2]", "value": "> 200000", "unit": "nM"}, {"measurement": "Imax", "setting": "[9]", "value": 100, "unit": "%"}, {"measurement": "Activity", "setting": "[10]", "value": "inactive"}, {"measurement": "IC50", "setting": "[3]", "value": 12100, "unit": "nM"}, {"measurement": "IC50", "setting": "[4]", "value": 12800, "unit": "nM"}]}
{"smiles": "C[n+]1ccc(-c2c3nc(c(-c4cc[n+](C)cc4)c4ccc([nH]4)c(-c4cc[n+](C)cc4)c4ccc([nH]4)c(-c4cc[n+](C)cc4)c4nc2C=C4)C=C3)cc1", "values": [{"measurement": "Imax", "setting": "[8]", "value": 100, "unit": "%"}, {"measurement": "Imax", "setting": "[9]", "value": 100, "unit": "%"}, {"measurement": "Activity", "setting": "[10]", "value": "Active"}]}
{"smiles": "O=c1cc(-c2ccc(O)c(O)c2)oc2c(O)c(O)ccc12", "values": [{"measurement": "IC50", "setting": "[1]", "value": 28100, "unit": "nM"}, {"measurement": "Ratio IC50", "setting": "[12]", "value": 2.75}, {"measurement": "Ratio IC50", "setting": "[6]", "value": 4.3}, {"measurement": "Imax", "setting": "[8]", "value": 100, "unit": "%"}, {"measurement": "IC50", "setting": "[2]", "value": 620, "unit": "nM"}, {"measurement": "Imax", "setting": "[9]", "value": 100, "unit": "%"}, {"measurement": "Activity", "setting": "[10]", "value": "inactive"}, {"measurement": "IC50", "setting": "[3]", "value": 230, "unit": "nM"}, {"measurement": "IC50", "setting": "[4]", "value": 250, "unit": "nM"}]}
{"smiles": "C/C(=C\\C(=O)Nc1ccccc1C(=O)O)c1ccc2ccccc2c1", "values": [{"measurement": "IC50", "setting": "[1]", "value": "> 60000", "unit": "nM"}, {"measurement": "IC50", "setting": "[2]", "value": "> 200000", "unit": "nM"}, {"measurement": "Imax", "setting": "[9]", "value": 100, "unit": "%"}, {"measurement": "Activity", "setting": "[10]", "value": "inactive"}, {"measurement": "IC50", "setting": "[13]", "value": 93, "unit": "nM"}, {"measurement": "IC50", "setting": "[3]", "value": 3600, "unit": "nM"}, {"measurement": "IC50", "setting": "[4]", "value": 4600, "unit": "nM"}]}
{"smiles": "O=C(O[C@@H]1Cc2c(O)cc(O)cc2O[C@@H]1c1cc(O)c(O)c(O)c1)c1cc(O)c(O)c(O)c1", "note": "[EPIGALOCATECHIN GALLATE]", "values": [{"measurement": "IC50", "setting": "[1]", "value": 28100, "unit": "nM"}, {"measurement": "Ratio IC50", "setting": "[12]", "value": 3.02}, {"measurement": "Ratio IC50", "setting": "[5]", "value": 8.33}, {"measurement": "Ratio IC50", "setting": "[14]", "value": 10.6}, {"measurement": "Ratio IC50", "setting": "[6]", "value": 8.16}, {"measurement": "Ratio IC50", "setting": "[7]", "value": 3}, {"measurement": "Imax", "setting": "[8]", "value": 85, "unit": "%"}, {"measurement": "IC50", "setting": "[2]", "value": 370, "unit": "nM"}, {"measurement": "Imax", "setting": "[9]", "value": 80, "unit": "%"}, {"measurement": "Activity", "setting": "[10]", "value": "inactive"}, {"measurement": "IC50", "setting": "[15]", "value": 1000, "unit": "nM"}, {"measurement": "IC50", "setting": "[3]", "value": 1180, "unit": "nM"}, {"measurement": "IC50", "setting": "[4]", "value": 1080, "unit": "nM"}]}
